Hsp70 act – switches on Hsp70 transcription | HeLa Hsp70 promoter luciferase reporter, luminescence; scaled: vehicle 0, proteasome-inhibitor control 100% | activation, % at 10 µM | 0.04% of 200,000 active | AID 1203;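 active = activation above the mean across all tested compounds plus 3 SD, cutoff set per campaign, cut at about 5.5% in these data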;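 note: 100% = MG132 at 30 µM as the positive control and 0% = DMSO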
Insulin prom inh – TRM-6 insulin promoter activity inhibition. 0.9% of 130,000 active. TRM-6 cells (human fetal islet line), insulin promoter-eGFP reporter, imaging; reporter expression induced with tamoxifen. inhibition, % at 2 µM. AID 1273;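 active = inhibition above the mean plus 3 SD, with well images judged a real hit on visual review, cut at about 60% in these data, passing the limit was not always enough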
Mdm2 ligase inh – Mdm2 E3 ligase (human) inhibition; Q00987; cell-based MDM2 ubiquitination luciferase reporter, 2 h; 0 = plate control, 100 = twice control, blank-subtracted; signal enhancement, % at 5 µM; 0.11% of 210,000 active;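 active = signal enhancement of 30% or more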;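 note: luminescence tracks abundance of the self-degrading MDM2-luciferase fusion protein; higher signal means inhibition of MDM2 E3 ligase activity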
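Test system: mammalian cells stably expressing self-ubiquitinating, self-degrading MDM2 E3–luciferase fusion; Amount: 2000 cells in each well; Medium: DMEM; Schedule: 4 h settle plus 2 h compound, 37 °C; Technique: SteadyLite luciferase luminescence after 15 min room-temperature reagent incubation; Benchmarks: plate control and blank wells.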
Wee1 stabilizer – human Wee1 degradation inhibition, primary screen; P30291; HeLa Luc-Wee1K328M stability, luciferase luminescence; 100% = proteasome inhibitor MG132 effect; reporter increase, % at 5 µM; 1.2% of 220,000 active; AID 1321;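 active = activation above the mean of all tested compounds plus 3 SD, set per screening run, cut at about 8.8% in these data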;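 note: cells exposed to compound for 20 h before luminescence read; 0% = DMSO alone and 100% = MG132 at 30 µM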
Target sequence (P30291 whole entry K328M): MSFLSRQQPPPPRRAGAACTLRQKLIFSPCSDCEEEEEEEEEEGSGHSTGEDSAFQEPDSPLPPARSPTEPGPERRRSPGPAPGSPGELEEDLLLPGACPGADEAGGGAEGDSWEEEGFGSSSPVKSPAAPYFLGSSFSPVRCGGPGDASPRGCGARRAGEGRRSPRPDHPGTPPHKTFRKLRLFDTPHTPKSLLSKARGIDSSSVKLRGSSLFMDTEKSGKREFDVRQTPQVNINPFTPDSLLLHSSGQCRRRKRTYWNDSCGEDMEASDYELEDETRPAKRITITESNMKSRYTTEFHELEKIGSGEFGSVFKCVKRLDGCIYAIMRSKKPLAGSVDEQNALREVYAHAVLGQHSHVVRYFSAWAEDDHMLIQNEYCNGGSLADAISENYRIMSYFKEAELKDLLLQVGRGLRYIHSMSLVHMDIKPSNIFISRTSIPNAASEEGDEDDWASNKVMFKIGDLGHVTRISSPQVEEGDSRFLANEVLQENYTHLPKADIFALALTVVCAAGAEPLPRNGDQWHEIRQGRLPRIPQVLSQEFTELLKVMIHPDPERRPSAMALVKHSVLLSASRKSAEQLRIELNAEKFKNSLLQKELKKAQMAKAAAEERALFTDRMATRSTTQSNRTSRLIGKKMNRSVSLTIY
Ins promoter up – MIN6 insulin promoter up-regulation; MIN6 insulin promoter-GFP reporter, high-content imaging; active compounds read high; z-score at 5 µM; 0.3% of 190,000 active; AID 1625;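 active = z-score above 3 at 5 µM with at least 500 cells counted in the well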
RBBP9 inhibitor – blocks human serine hydrolase RBBP9; AID 1515; inhibition, % at 7.94 µM; O75884; 0.2% of 220,000 active; recombinant RBBP9, FP-Rh probe fluorescence polarization;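 active = inhibition above the campaign mean of all tested compounds plus 3 SD, cut at about 14% in these data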;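 note: plate controls were DMSO wells with RBBP9 for no effect and wells lacking RBBP9 protein for full effect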
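Test system: recombinant human RBBP9; Timing: 30 min then 45 min, 25 °C; Detection: fluorescence polarization; Control set: RBBP9 with DMSO as uninhibited control, no-protein wells as full inhibition; Compound dosing: one concentration, 7.94 µM nominal, 0.794% DMSO; Probe or stimulus: FP-Rh activity-based probe, 375 nM before mixing.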
Starred values were filed as active, the others as inactive. Only some compounds are listed: those with a hit (about 2.2% of all), similar ones and a draw of the others.

How did CCCS(=O)(=O)N1CCC(C(=O)N2CCOCC2)CC1 do in these assays?
Hsp70 act: 0.1; Mdm2 ligase inh: -21.3; Wee1 stabilizer: -1.5; Ins promoter up: 4.02*; RBBP9 inhibitor: 1.5

What do the screens show for `CS(=O)(=O)N1N=C(c2ccccc2)CC1c1ccc2c(c1)OCO2` (stereo not given)?
Hsp70 act: 0.8; Insulin prom inh: inactive; Mdm2 ligase inh: -10.9; Wee1 stabilizer: 1.5; RBBP9 inhibitor: -7.1

How did NC(=O)c1ccccc1NC(=O)NC1CCCCC1 do in these assays?
Hsp70 act: 0.3; Insulin prom inh: inconclusive; Wee1 stabilizer: 10.5*; RBBP9 inhibitor: -3.3

How did COc1ccccc1[C@@H]1C(c2cccc(C)c2)=NN(c2ccccc2)[C@H]1C(=O)N1CCOC1=O do in these assays?
Hsp70 act: -0.4; Insulin prom inh: 13.6; Wee1 stabilizer: -1.1; Ins promoter up: 0.35; RBBP9 inhibitor: 0.4

Results for Cc1ccc(C(=O)N2CCN(c3ccc([N+](=O)[O-])cc3-n3cccc3)CC2)cc1 ?
Mdm2 ligase inh: -9.0; Wee1 stabilizer: 3.1; Ins promoter up: -1.28; RBBP9 inhibitor: -13.2

Results for CCOc1ccc(-n2c(=O)[nH]cc(C(=O)Nc3ccc(OC)c(OC)c3)c2=O)cc1 ?
Hsp70 act: 0.3; Insulin prom inh: 31.2; Mdm2 ligase inh: -21.5; Wee1 stabilizer: 2.7; Ins promoter up: 0.6; RBBP9 inhibitor: -2.8

How did Cc1ccc(NC(=O)COC(=O)c2ccc(Cl)cc2)cc1S(=O)(=O)N(C)C do in these assays?
Hsp70 act: -0.4; Mdm2 ligase inh: -10.2; Wee1 stabilizer: -1.4; Ins promoter up: 0.65; RBBP9 inhibitor: -9.7

What do the screens show for `O=C(CCCn1c(=O)[nH]c2ccsc2c1=O)N1CCN(c2ccccn2)CC1`?
Hsp70 act: -0.2; Insulin prom inh: -76.3; Mdm2 ligase inh: -8.4; Wee1 stabilizer: 10.8*; Ins promoter up: 0.12; RBBP9 inhibitor: -7.3

How did COc1ccc(CN2CCc3ccccc3C2)c(OC)c1OC do in these assays?
Hsp70 act: -0.4; Insulin prom inh: -43.8; Mdm2 ligase inh: -2.6; Wee1 stabilizer: -2.0; RBBP9 inhibitor: 6.4

Results for Cc1noc(C)c1COc1cccc(C(=O)OCC(=O)N2CC(=O)Nc3ccccc32)c1 ?
Hsp70 act: -0.1; Insulin prom inh: -209.1; Mdm2 ligase inh: -21.2; Wee1 stabilizer: 17.7*; Ins promoter up: -0.37; RBBP9 inhibitor: -6.5

What do the screens show for `S=C1NCN(CCc2ccccc2)CN1Cc1ccccc1`?
Mdm2 ligase inh: -9.6; Wee1 stabilizer: 9.6*; RBBP9 inhibitor: -7.8

How did Cc1ccc(NC(=O)CCS(=O)(=O)c2ccccc2)cc1S(=O)(=O)N1CCOCC1 do in these assays?
Hsp70 act: -0.3; Insulin prom inh: -40.0; Mdm2 ligase inh: -9.7; Wee1 stabilizer: 4.1; Ins promoter up: 0.04; RBBP9 inhibitor: 1.8

Results for CCCCCCCCCCn1c2c(c(=N)c3c1CCC3)CCC2 ?
Hsp70 act: -0.4; Insulin prom inh: -86.0; Mdm2 ligase inh: -10.9; Wee1 stabilizer: -2.0; Ins promoter up: inconclusive; RBBP9 inhibitor: -3.0

How did COc1ccc(/C=N/NC(=O)CSc2ccccc2)cc1OC do in these assays?
Hsp70 act: -0.3; Insulin prom inh: 64.3*; Mdm2 ligase inh: -89.1; Wee1 stabilizer: 3.0; Ins promoter up: -0.67; RBBP9 inhibitor: -1.2

What do the screens show for `O=C(OCCN1C(=O)CCC1=O)c1ccc(S(=O)(=O)N2CCCCC2)cc1`?
Hsp70 act: 0.6; Insulin prom inh: 7.7; Mdm2 ligase inh: -3.6; Wee1 stabilizer: 0.1; Ins promoter up: -0.86; RBBP9 inhibitor: 0.0

Results for Cc1ccc(O)c(-c2cc(-c3ccccc3F)[nH]n2)c1 ?
Hsp70 act: 0.5; Insulin prom inh: 18.8; Mdm2 ligase inh: -9.5; Wee1 stabilizer: 3.2; Ins promoter up: 1.07; RBBP9 inhibitor: -10.5

How did c1ccc(CSc2ccc(-c3ccccn3)nn2)nc1 do in these assays?
Hsp70 act: 0.7; Insulin prom inh: -50.0; Mdm2 ligase inh: -15.9; Wee1 stabilizer: 9.7*; Ins promoter up: -0.1; RBBP9 inhibitor: -7.0

How did O=c1[nH]c(Cc2ccccc2)nc2c1oc1ccccc12 do in these assays?
Hsp70 act: -0.5; Insulin prom inh: 0.0; Mdm2 ligase inh: 3.0; Wee1 stabilizer: -2.5; Ins promoter up: 0.39; RBBP9 inhibitor: -2.4

What do the screens show for `Cc1ccccc1C(=O)NNC(=S)NC(=O)COc1ccccc1`?
Hsp70 act: 0.4; Insulin prom inh: 29.6; Mdm2 ligase inh: -17.3; Wee1 stabilizer: -2.8; Ins promoter up: 0.26; RBBP9 inhibitor: 4.2

What do the screens show for `CCOC(=O)N1N=C(c2ccc(OC)cc2)CC1(O)C(F)(F)F` (stereo not given)?
Hsp70 act: -0.1; Mdm2 ligase inh: -16.3; Wee1 stabilizer: -1.9; Ins promoter up: -0.39; RBBP9 inhibitor: -18.0

How did O=C1CC(C(=O)Nc2ccccc2)S/C(=N\N=C\c2ccco2)N1 (stereo not given) do in these assays?
Hsp70 act: 0.2; Insulin prom inh: 25.8; Mdm2 ligase inh: -8.1; Wee1 stabilizer: -1.3; Ins promoter up: -0.11; RBBP9 inhibitor: -13.1

How did CCOc1ccc(N2C(=O)CC(N3CCN(c4ccccc4F)CC3)C2=O)cc1 (stereo not given) do in these assays?
Hsp70 act: -0.2; Insulin prom inh: -3.7; Mdm2 ligase inh: -12.1; Wee1 stabilizer: 14.0*; Ins promoter up: 0.12; RBBP9 inhibitor: -8.8

How did O=C(CCl)N(c1ccccc1)C1CCCCC1 do in these assays?
Hsp70 act: -0.2; Insulin prom inh: inactive; Mdm2 ligase inh: -37.7; Wee1 stabilizer: -1.2; Ins promoter up: -5.83; RBBP9 inhibitor: -0.9

How did C=CCNC(=O)C1CC2Cn3c(nc4cc5ccccc5cc43)C2N1C (stereo not given) do in these assays?
Mdm2 ligase inh: -10.3; Ins promoter up: 4.44*

What do the screens show for `CC(C)Oc1c(N2CCOCC2)c(=O)c1=O`?
Mdm2 ligase inh: -10.6; Wee1 stabilizer: 0.5; Ins promoter up: -0.4; RBBP9 inhibitor: -4.7

How did CCNc1nc(NCC)nc(N(n2cnnc2)S(=O)(=O)c2ccc(C)cc2)n1 do in these assays?
Hsp70 act: 0.0; Insulin prom inh: 80.0*; Mdm2 ligase inh: 2.6; Wee1 stabilizer: -2.2; Ins promoter up: -0.16; RBBP9 inhibitor: 10.5

How did Cc1cc(NC(=O)C(C)C)ncc1NC(=O)Cc1ccccc1 do in these assays?
Hsp70 act: 0.6; Insulin prom inh: -65.0; Mdm2 ligase inh: -14.4; Wee1 stabilizer: 10.3*; Ins promoter up: -0.36; RBBP9 inhibitor: -7.7

What do the screens show for `C=CCn1c(SCc2csc(C)n2)nc2sc3c(c2c1=O)CCCC3`?
Hsp70 act: 0.1; Insulin prom inh: 71.4*; Mdm2 ligase inh: 2.2; Wee1 stabilizer: -0.2; Ins promoter up: 1.39; RBBP9 inhibitor: -0.1

What do the screens show for `Cc1nn(-c2nnc(NCc3ccccc3)nn2)c(C)c1Br`?
Hsp70 act: -0.4; Insulin prom inh: -43.8; Mdm2 ligase inh: 33.9*; Wee1 stabilizer: 2.3; Ins promoter up: -0.09; RBBP9 inhibitor: -5.8
